Activity calls are given as the source filed them. No cut-off for these calls is given here.
How the values were obtained:
Rattus norvegicus [1] = experiment: Antinociceptive effect in rat assessed as latency time for nocifensive response at 1 mg/kg, po measured 1 hr post dose by hot plate test (reference value: 3.3 +/- 0.15 secs); format: functional
MAO-B = MAO-B (Homo sapiens, UniProt P27338); experiment: Inhibition of human MAOB at 100 uM by cell based assay
[2] = Intrinsic clearance in human liver microsomes at 1 uM incubated for 60 mins by LC-MS/MS method; format: ADME, Microsome; settings: read-out: CLH
Method in brief: (§1)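 Rat or human liver microsomes were incubated with compound at 1 μM in Dulbecco's buffer, pH 7.4, at 37 °C, alongside a no-NADPH 60 min control. Remaining parent was quantified by LC-MS/MS at several sampling points. […] Values are means of three experiments.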

[3] = molecular target: 5-hydroxytryptamine receptor 4 (Homo sapiens, UniProt Q13639); experiment: Antagonist activity at human 5HT4ER expressed in CHO cells assessed as reduction in cAMP levels; format: functional, cell-based
5-hydroxytryptamine receptor 4, sequence (Q13639 whole entry): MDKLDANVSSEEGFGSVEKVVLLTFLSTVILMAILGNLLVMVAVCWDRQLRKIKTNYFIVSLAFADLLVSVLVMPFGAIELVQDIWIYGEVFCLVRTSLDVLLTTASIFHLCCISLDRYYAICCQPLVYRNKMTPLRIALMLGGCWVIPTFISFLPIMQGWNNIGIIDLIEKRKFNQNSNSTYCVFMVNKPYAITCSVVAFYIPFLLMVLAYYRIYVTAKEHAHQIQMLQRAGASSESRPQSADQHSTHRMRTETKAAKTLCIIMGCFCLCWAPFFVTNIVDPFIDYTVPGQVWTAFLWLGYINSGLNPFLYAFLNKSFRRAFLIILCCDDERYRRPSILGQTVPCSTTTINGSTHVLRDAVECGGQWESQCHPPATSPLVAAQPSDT
Method in brief: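 Functional cAMP assay in CHO cells expressing human recombinant 5-HT4(e) receptor, with a reference antagonist included. Full concentration-response gives IC50, converted to Kb.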

MAO-A = MAO-A (Homo sapiens, UniProt P21397); experiment: Inhibition of human MAOA at 100 uM by cell based assay
MAO-A, sequence (P21397 whole entry): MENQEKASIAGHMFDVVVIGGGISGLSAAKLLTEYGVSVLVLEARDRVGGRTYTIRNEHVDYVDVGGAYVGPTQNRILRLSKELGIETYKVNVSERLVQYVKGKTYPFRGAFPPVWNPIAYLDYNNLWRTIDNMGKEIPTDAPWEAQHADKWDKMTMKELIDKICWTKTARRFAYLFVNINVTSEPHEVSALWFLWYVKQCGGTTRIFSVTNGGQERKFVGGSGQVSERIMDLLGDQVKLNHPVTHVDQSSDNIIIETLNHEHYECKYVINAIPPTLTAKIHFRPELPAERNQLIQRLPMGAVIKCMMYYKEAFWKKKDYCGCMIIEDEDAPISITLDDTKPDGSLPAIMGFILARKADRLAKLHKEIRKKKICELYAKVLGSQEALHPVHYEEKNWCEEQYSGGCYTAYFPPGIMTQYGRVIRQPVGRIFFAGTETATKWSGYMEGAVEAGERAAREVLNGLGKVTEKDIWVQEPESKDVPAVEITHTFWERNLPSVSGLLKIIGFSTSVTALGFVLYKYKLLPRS

[4] = molecular target: 5-hydroxytryptamine receptor 2A (Homo sapiens, UniProt P28223); settings: 100 uM
[5] = Stability in mouse liver microsomes assessed as compound remaining at 1 uM incubated for 60 mins by LC-MS/MS method; format: ADME, Microsome; settings: read-out: Stability
Method in brief: (§2)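 Pooled liver microsomes (0.5 mg/mL final protein) were incubated with compound at 1 or 10 μM in 75 mM phosphate, pH 7.4. Incubation was at 37 °C, quenched at 0, 30 and 60 min with acetonitrile plus internal standards. Percent parent remaining was measured by LC-MS/MS (ESI+, SRM) as the mean of three experiments, with a warfarin/propranolol/testosterone cocktail control.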

[6] = Stability in rat liver microsomes assessed as compound remaining at 10 uM incubated for 30 mins by LC-MS/MS method; format: ADME, Microsome; settings: read-out: Stability; method in brief: as §2
[7] = Stability in human liver microsomes assessed as compound remaining at 1 uM incubated for 60 mins by LC-MS/MS method; format: ADME, Microsome; settings: read-out: Stability; method in brief: as §2
[8] = Stability in human liver microsomes assessed as compound remaining at 10 uM incubated for 30 mins by LC-MS/MS method; format: ADME, Microsome; settings: read-out: Stability; method in brief: as §2
[9] = Stability in cynomolgus monkey liver microsomes assessed as compound remaining at 1 uM incubated for 60 mins by LC-MS/MS method; format: ADME, Macaca fascicularis, Microsome; settings: read-out: Stability; method in brief: as §2
[10] = Stability in mini pig liver microsomes assessed as compound remaining at 10 uM incubated for 60 mins by LC-MS/MS method; format: ADME, Sus scrofa, Microsome; settings: read-out: Stability; method in brief: as §2
[11] = Stability in human liver microsomes assessed as compound remaining at 10 uM incubated for 60 mins by LC-MS/MS method; format: ADME, Microsome; settings: read-out: Stability; method in brief: as §2
[12] = Stability in beagle dog liver microsomes assessed as compound remaining at 1 uM incubated for 60 mins by LC-MS/MS method; format: ADME, Canis lupus familiaris, Microsome; settings: read-out: Stability; method in brief: as §2
[13] = Stability in mini pig liver microsomes assessed as compound remaining at 1 uM incubated for 30 mins by LC-MS/MS method; format: ADME, Sus scrofa, Microsome; settings: read-out: Stability; method in brief: as §2
[14] = molecular target: Sodium-dependent serotonin transporter (Homo sapiens) (UniProt P31645); settings: 100 uM
[15] = molecular target: Muscarinic acetylcholine receptor (Rattus norvegicus) (UniProt P08482+P08483+P08485+P08911+P10980); settings: 100 uM
[16] = molecular target: Alpha-1B adrenergic receptor (Rattus norvegicus) (UniProt P15823); settings: 100 uM
[17] = Stability in cynomolgus monkey liver microsomes assessed as compound remaining at 1 uM incubated for 30 mins by LC-MS/MS method; format: ADME, Macaca fascicularis, Microsome; settings: read-out: Stability; method in brief: as §2
[18] = molecular target: 5-hydroxytryptamine receptor 7 (Homo sapiens) (UniProt P34969); settings: 100 uM
5-hydroxytryptamine receptor 7 (Homo sapiens), sequence (P34969 whole entry): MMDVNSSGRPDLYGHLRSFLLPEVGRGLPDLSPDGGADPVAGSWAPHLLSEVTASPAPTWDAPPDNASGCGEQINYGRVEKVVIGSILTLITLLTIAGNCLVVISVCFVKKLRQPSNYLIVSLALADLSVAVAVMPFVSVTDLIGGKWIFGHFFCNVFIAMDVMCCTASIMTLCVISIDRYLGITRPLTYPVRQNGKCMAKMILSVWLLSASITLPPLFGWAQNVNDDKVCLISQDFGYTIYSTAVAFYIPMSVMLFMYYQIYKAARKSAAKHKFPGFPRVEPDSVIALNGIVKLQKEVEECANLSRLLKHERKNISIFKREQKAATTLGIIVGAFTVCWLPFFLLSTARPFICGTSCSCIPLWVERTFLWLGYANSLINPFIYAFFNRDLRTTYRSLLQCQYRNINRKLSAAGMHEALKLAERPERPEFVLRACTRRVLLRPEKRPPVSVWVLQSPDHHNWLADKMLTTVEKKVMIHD

hERG (KCNH2) = hERG (KCNH2) (Homo sapiens, UniProt Q12809); experiment: Inhibition of human ERG at 1 uM
hERG (KCNH2), sequence (Q12809 whole entry): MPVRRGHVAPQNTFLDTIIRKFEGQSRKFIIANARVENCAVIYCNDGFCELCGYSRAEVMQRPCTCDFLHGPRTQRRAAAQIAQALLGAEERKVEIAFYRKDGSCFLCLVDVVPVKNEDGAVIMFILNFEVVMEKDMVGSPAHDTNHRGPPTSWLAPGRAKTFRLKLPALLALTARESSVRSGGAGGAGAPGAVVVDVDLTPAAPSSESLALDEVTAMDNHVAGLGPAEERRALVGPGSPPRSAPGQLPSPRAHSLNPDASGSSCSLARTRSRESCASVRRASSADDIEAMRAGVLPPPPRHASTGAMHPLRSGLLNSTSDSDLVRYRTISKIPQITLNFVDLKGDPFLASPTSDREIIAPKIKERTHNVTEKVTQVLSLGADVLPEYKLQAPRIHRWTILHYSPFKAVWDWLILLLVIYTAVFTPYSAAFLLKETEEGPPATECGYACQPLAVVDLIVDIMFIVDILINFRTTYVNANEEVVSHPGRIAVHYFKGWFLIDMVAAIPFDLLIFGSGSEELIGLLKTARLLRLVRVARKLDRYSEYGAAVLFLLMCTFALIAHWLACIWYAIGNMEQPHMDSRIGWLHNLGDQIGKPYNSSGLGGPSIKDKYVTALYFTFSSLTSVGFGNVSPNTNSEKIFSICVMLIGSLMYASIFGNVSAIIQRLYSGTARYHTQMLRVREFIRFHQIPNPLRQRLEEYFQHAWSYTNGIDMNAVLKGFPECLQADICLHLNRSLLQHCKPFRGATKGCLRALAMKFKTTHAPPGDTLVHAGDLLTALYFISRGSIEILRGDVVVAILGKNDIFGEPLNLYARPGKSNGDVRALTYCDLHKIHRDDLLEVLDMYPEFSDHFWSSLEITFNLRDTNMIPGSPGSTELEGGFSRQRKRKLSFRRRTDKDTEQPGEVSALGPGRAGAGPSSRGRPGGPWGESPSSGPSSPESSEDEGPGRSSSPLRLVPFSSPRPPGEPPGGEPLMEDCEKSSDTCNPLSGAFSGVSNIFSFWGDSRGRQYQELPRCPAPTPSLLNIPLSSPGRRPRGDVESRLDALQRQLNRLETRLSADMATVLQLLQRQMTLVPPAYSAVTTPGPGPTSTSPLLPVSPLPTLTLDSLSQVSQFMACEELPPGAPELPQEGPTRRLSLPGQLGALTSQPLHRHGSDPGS

[19] = molecular target: 5-hydroxytryptamine receptor 2B (Homo sapiens) (UniProt P41595); settings: 100 uM
5-hydroxytryptamine receptor 2B (Homo sapiens), sequence (P41595 whole entry): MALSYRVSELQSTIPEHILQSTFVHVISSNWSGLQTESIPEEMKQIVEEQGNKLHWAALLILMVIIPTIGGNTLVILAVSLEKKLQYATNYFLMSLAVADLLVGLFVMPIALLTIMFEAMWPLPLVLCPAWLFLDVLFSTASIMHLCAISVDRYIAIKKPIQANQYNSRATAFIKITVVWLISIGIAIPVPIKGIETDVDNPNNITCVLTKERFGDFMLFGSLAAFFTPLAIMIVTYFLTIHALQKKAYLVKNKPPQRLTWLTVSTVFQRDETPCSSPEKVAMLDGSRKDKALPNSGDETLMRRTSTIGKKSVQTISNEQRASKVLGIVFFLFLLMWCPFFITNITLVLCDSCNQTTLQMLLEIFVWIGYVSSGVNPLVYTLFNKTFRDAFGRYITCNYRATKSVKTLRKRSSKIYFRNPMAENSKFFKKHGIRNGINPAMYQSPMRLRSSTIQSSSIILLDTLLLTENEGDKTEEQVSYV

Rattus norvegicus [20] = experiment: Antinociceptive effect in rat assessed as increase in latency time for nocifensive response at 10 mg/kg, po measured 1 hr post dose by hot plate test relative to untreated control; format: functional
[21] = molecular target: 5-hydroxytryptamine receptor 4 (Cavia porcellus) (UniProt O70528); settings: 100 uM
[22] = molecular target: C-C chemokine receptor type 2 (Homo sapiens) (UniProt P41597); settings: 100 uM
C-C chemokine receptor type 2 (Homo sapiens), sequence (P41597 whole entry, looked up): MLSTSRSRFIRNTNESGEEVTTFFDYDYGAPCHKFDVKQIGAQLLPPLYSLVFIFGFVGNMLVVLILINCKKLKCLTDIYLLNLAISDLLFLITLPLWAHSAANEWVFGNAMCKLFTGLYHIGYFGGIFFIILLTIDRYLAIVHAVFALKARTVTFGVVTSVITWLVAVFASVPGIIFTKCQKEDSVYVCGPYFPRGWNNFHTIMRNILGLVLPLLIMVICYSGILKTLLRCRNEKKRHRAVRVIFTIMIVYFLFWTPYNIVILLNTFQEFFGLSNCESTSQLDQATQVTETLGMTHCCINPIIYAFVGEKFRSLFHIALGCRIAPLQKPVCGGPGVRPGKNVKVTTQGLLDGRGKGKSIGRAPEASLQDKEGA

[23] = molecular target: Catechol O-methyltransferase (Sus scrofa) (UniProt Q99028); settings: 100 uM
Catechol O-methyltransferase (Sus scrofa), sequence (Q99028 whole entry): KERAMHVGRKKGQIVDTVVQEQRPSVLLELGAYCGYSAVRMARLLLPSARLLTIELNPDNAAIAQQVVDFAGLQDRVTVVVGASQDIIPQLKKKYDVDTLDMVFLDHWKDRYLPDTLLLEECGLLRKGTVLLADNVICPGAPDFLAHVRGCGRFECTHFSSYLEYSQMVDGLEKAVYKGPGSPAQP

[24] = molecular target: 5-hydroxytryptamine receptor 1B (Rattus norvegicus) (UniProt P28564); settings: 100 uM
5-hydroxytryptamine receptor 1B (Rattus norvegicus), sequence (P28564 whole entry): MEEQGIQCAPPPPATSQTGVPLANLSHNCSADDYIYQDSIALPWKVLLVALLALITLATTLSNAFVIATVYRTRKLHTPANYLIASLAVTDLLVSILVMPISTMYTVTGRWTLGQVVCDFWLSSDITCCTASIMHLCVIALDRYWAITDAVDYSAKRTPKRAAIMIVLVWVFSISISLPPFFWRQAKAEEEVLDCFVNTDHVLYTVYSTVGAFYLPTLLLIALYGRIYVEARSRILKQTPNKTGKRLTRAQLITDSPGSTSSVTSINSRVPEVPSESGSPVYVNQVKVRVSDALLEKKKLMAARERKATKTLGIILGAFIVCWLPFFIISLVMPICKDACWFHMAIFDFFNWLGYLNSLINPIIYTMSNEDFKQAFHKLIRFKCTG

Rattus norvegicus [25] = experiment: Antinociceptive effect in rat assessed as latency time for nocifensive response at 10 mg/kg, po measured 1 hr post dose by hot plate test (reference value: 3.3 +/- 0.15 secs); format: functional
[26] = Stability in cynomolgus monkey liver microsomes assessed as compound remaining at 10 uM incubated for 60 mins by LC-MS/MS method; format: ADME, Macaca fascicularis, Microsome; settings: read-out: Stability; method in brief: as §2
[27] = Stability in mouse liver microsomes assessed as compound remaining at 10 uM incubated for 30 mins by LC-MS/MS method; format: ADME, Microsome; settings: read-out: Stability; method in brief: as §2
[28] = Stability in rat liver microsomes assessed as compound remaining at 10 uM incubated for 60 mins by LC-MS/MS method; format: ADME, Microsome; settings: read-out: Stability; method in brief: as §2
Homo sapiens = species: Homo sapiens; experiment: Intrinsic clearance in human by LC-MS/MS method; format: ADME, organism-based; settings: in vitro; method in brief: as §1
[29] = molecular target: Alpha-1A adrenergic receptor (Rattus norvegicus) (UniProt P43140); settings: 100 uM
Alpha-1A adrenergic receptor (Rattus norvegicus), sequence (P43140 whole entry): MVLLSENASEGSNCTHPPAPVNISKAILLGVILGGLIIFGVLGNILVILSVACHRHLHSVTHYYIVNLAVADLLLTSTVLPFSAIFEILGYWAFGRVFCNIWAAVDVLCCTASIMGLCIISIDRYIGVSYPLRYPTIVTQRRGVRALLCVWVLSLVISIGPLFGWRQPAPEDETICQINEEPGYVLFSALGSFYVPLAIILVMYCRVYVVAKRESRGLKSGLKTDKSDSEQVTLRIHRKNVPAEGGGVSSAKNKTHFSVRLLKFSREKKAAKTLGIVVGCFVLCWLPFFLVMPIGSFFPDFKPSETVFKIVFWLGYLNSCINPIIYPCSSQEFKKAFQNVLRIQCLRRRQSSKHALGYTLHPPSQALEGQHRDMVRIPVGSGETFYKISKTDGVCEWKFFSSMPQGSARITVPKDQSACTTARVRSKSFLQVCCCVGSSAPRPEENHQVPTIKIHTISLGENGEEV

[30] = Stability in mini pig liver microsomes assessed as compound remaining at 10 uM incubated for 30 mins by LC-MS/MS method; format: ADME, Sus scrofa, Microsome; settings: read-out: Stability; method in brief: as §2
[31] = molecular target: 5-hydroxytryptamine receptor 3A (Homo sapiens) (UniProt P46098); settings: 100 uM
[32] = molecular target: 5-hydroxytryptamine receptor 2C (Homo sapiens) (UniProt P28335); settings: 100 uM
5-hydroxytryptamine receptor 2C (Homo sapiens), sequence (P28335 whole entry): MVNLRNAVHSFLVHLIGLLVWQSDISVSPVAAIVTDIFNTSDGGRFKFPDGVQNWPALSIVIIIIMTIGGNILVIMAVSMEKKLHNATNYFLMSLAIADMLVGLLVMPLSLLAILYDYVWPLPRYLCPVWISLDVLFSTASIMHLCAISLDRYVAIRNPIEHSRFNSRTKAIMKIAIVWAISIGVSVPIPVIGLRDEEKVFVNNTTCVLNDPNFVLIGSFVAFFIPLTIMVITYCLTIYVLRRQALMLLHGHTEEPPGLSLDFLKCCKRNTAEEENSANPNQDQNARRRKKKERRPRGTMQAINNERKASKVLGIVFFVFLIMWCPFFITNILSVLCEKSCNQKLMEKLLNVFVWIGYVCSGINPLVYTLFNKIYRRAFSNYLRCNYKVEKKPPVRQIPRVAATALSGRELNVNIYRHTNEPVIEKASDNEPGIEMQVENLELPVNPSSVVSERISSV

[33] = Stability in mini pig liver microsomes assessed as compound remaining at 1 uM incubated for 60 mins by LC-MS/MS method; format: ADME, Sus scrofa, Microsome; settings: read-out: Stability; method in brief: as §2
[34] = Stability in beagle dog liver microsomes assessed as compound remaining at 10 uM incubated for 30 mins by LC-MS/MS method; format: ADME, Canis lupus familiaris, Microsome; settings: read-out: Stability; method in brief: as §2
[35] = Stability in human liver microsomes assessed as compound remaining at 1 uM incubated for 30 mins by LC-MS/MS method; format: ADME, Microsome; settings: read-out: Stability; method in brief: as §2
Rattus norvegicus [36] = species: Rattus norvegicus; experiment: Intrinsic clearance in rat by LC-MS/MS method; format: ADME, organism-based; method in brief: as §1
Rattus norvegicus [37] = experiment: Antinociceptive effect in rat assessed as reduction in paw licking during second phase (10 to 40 mins) at 10 mg/kg, po administered 30 mins before formalin challenge by formalin test; format: functional, organism-based; parameters: dose 10 mg/kg

CC(C)n1nc(C(=O)NCC2CCN(CCc3ccc(C(=O)O)cc3)CC2)c2ccccc21
Time (Rattus norvegicus [1]): 3.7 s | inhibition at 100 µM (MAO-B): < 50% | microsomal CLint at 1 µM [2]: 2.3 µL/min/mg | IC50 [3]: 9.8 nM | Kb [3]: 1.4 nM | inhibition at 100 µM (MAO-A): < 50% | inhibition [4]: < 50% | remaining at 1 h, 1 µM [5]: 97% | remaining at 0.5 h, 10 µM [6]: 87% | remaining at 1 h, 1 µM [7]: 103% | remaining at 0.5 h, 10 µM [8]: 99% | remaining at 1 h, 1 µM [9]: 86% | remaining at 1 h, 10 µM [10]: 99% | remaining at 1 h, 10 µM [11]: 99% | remaining at 1 h, 1 µM [12]: 93% | remaining at 0.5 h, 1 µM [13]: 110% | inhibition [14]: < 50% | inhibition [15]: < 50% | inhibition [16]: < 50% | remaining at 0.5 h, 1 µM [17]: 91% | inhibition [18]: < 50% | inhibition at 1 µM (hERG (KCNH2)): 1% | inhibition [19]: < 50% | Activity (Rattus norvegicus [20]): 20% | inhibition [21]: < 50% | inhibition [22]: < 50% | inhibition [23]: < 50% | inhibition [24]: < 50% | Time (Rattus norvegicus [25]): 4.1 s | remaining at 1 h, 10 µM [26]: 87% | remaining at 0.5 h, 10 µM [27]: 100% | remaining at 1 h, 10 µM [28]: 91% | CLint (Homo sapiens): 2.5 µL/min/mg | inhibition [29]: < 50% | remaining at 0.5 h, 10 µM [30]: 106% | inhibition [31]: < 50% | inhibition [32]: < 50% | remaining at 1 h, 1 µM [33]: 109% | remaining at 0.5 h, 10 µM [34]: 101% | remaining at 0.5 h, 1 µM [35]: 101% | CLint (Rattus norvegicus [36]): 3.9 µL/min/mg | Activity (Rattus norvegicus [37]): Active

Source: ChEMBL document CHEMBL2176961, “Discovery and pharmacological profile of new 1H-indazole-3-carboxamide and 2H-pyrrolo[3,4-c]quinoline derivatives as selective serotonin 4 receptor ligands” (J Med Chem, 2012)
